High-throughput results from PubChem BioAssay.
MC4R antag cAMP = human MC4R antagonism in cAMP assay; P32245; MC4R-expressing cells, MTII-stimulated cAMP, LANCE TR-FRET; inhibition, % at 6.5 µM; actives 0.48% (n = 360,000); AID 540295;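 active = inhibition above its plate's cutoff, the mean of tested wells on that plate plus 3 SD, cut at about 29% in these data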
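Test system: U2OS cells stably expressing human melanocortin 4 receptor (MC4R); also added: Melanotan II challenge; compound: 6.5 µM single dose; timing: 30-min compound preincubation, 1-h Melanotan II challenge, 1-h detection, room temperature; signal: Eu-cAMP/anti-cAMP TR-FRET, emission 671 nm; repeats: one well per compound, no replicates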
MC4R ag barr = human MC4R agonism via beta-arrestin; P32245; AID 540308; U2OS MC4R beta-arrestin complementation, luminescence; percent of melanotan II response, DMSO zero; activation, % at 8.9 µM; actives 0.98% (n = 360,000);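 active = activation above a per-plate cutoff, the mean activation of sample wells on that plate plus 3 SD, cut at about 8% in these data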
PfGluPho inh = PfG6PD (Plasmodium falciparum) enzyme inhibition | actives 0.78% (n = 350,000) | inhibition, % at 20 µM | PfGluPho enzyme, NADPH resazurin-diaphorase fluorescence;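 active = inhibition reaching at least a set limit at 20 µM in the primary screen, cut at about 59% in these data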
ABHD5 PLIN5 PPI = ABHD5-PLIN5 protein interaction inhibition; Q00G26+Q8WTS1; Split G. princeps luciferase complementation, luminescence, 4 h; inhibition, % at 4 µM; actives 0.78% (n = 360,000); AID 602281;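 active = inhibition above the mean inhibition across every tested compound plus 3 SD, cut at about 22% in these data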
B2AR ag = human beta-2 adrenergic receptor agonism by FAP; P07550; Am2.2-beta2AR cells, FAP receptor internalization, flow cytometry; response, % (test concentration not listed); actives 0.43% (n = 340,000);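 active = response above a set limit, near 3 SD of response in nonfluorescent compounds, cut at about 42% in these data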
Target sequence (P07550 whole entry, looked up): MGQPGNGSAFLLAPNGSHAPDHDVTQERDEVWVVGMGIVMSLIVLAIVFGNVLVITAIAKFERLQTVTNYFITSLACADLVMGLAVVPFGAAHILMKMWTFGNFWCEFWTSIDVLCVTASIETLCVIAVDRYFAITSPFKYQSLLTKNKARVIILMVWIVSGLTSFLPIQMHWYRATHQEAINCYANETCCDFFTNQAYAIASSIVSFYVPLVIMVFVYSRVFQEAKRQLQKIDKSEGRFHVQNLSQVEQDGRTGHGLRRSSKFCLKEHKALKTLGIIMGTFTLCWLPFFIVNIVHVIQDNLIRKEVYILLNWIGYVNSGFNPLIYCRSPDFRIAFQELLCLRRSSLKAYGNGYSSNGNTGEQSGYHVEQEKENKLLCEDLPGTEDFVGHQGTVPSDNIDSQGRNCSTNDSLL
MC4R barr ag = human MC4R beta-arrestin agonism confirmation | U2OS MC4R beta-arrestin recruitment, luminescence; scaled DMSO 0%, Melanotan II 100% | shares compounds with MC4R ag barr | activation, % at 8.9 µM | actives 31% (n = 2,400);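 active = mean activation across replicates above the hit cutoff set in the earlier primary screen, cut at about 8% in these data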
MOR DOR agonist = activates mu-delta opioid heterodimer, MC4R agonist counter-screen; shares compounds with MC4R ag barr; U2OS PathHunter beta-arrestin, beta-gal luminescence; percent of deltorphin B response, DMSO zero; activation, % at 9.2 µM; actives 5.8% (n = 2,400); AID 602194;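 active = mean activation across replicates exceeds the hit threshold derived in the earlier primary screen, cut at about 18% in these data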
A number is an active result; . = inactive; / = not tested or not shown. Most compounds without a hit are left out; they make up all but 3% or so of the library.

SMILES | MC4R antag cAMP | MC4R ag barr | PfGluPho inh | ABHD5 PLIN5 PPI | B2AR ag | MC4R barr ag | MOR DOR agonist
O=C(NCc1ccc(-c2csnn2)cc1)c1cc(Cl)cc(Cl)c1 | . | 13 | . | . | . | . | .
CSc1ncc(Cl)c(C(=O)Nc2nnc(SC/C=C/c3ccccc3)s2)n1 | . | . | . | . | . | / | /
NNC(=O)c1ccc(OCC2CC(c3ccc(Cl)cc3)=NO2)cc1 (configuration not stated) | . | 12 | . | . | . | . | .
COc1ccc2cc3cc(C(=O)Nc4ccc5c(c4)OCCO5)oc3nc2c1 | . | 43 | . | . | . | . | .
Cc1coc2c(C)c3oc(=O)cc(-c4ccccc4)c3cc12 | . | . | . | . | . | / | /
CCOC(=O)c1sc2nc(NC(=O)C(C)(C)C)sc2c1C | . | 10.0 | . | . | . | . | .
O=C(Nc1ccc(F)cc1F)c1c(C(F)(F)F)ccnc1Oc1cccc(C(F)(F)F)c1 | . | 19.9 | . | . | . | . | .
C=CCN(CC=C)S(=O)(=O)c1ccc(NC(=S)NC(=O)/C=C/c2ccccc2)cc1 | . | 19 | . | . | . | . | .
O=C(NC1CCCCC1)C(c1ccccc1)n1c(=O)c(-c2cc3ccccc3[nH]2)nc2ccccc21 (configuration not stated) | / | / | / | . | / | / | /
CCOc1ccc(OCC)c(NC(=O)c2nnn(CC(=O)Nc3cc(C)cc(C)c3)c2N)c1 | . | 42.2 | . | . | . | 18.5 | .
Cc1ccc(C)c2nc3sc(C(=O)N4CCOCC4)c(N)c3cc12 | . | . | . | . | . | / | /
C=CCSc1nnc(NC(=O)c2nc(SCC)ncc2Cl)s1 | . | . | . | . | . | / | /
NS(=O)(=O)c1ccc(CCNC(=O)/C=C/c2ccccc2[N+](=O)[O-])cc1 | . | . | . | . | . | / | /
O=C(CN1C(=O)NC2(CCCCC2)C1=O)N1CCN(S(=O)(=O)c2ccc(F)c(F)c2F)CC1 | . | . | . | . | . | / | /
COc1cc(Cc2ccc(N)c(OC)c2)ccc1N | . | . | . | . | . | / | /
O=C(COC(=O)c1ccc(NS(=O)(=O)c2cccs2)cc1O)NCc1ccccc1 | . | . | . | . | . | / | /
Cc1c(Cl)cccc1NC(=O)CN1CCN(CCN=CC2=C(O)CC(c3ccccc3)CC2=O)CC1 (configuration not stated) | . | . | . | . | . | / | /
O=C(Nc1ccc2c(c1)OCCO2)c1ccc(Cl)cc1 | . | . | . | . | . | / | /
CCCCCCCCCCCCCCCC(=O)NCCO | . | 12 | . | . | . | . | .
COc1cc2nc(SCc3ccc(C(F)(F)F)cc3)n(Cc3cccs3)c(=N)c2cc1OC | . | 14.0 | . | . | . | . | .
COc1ccc(CCN(C)C(=O)CN2C(=O)NC3(CCCc4ccccc43)C2=O)cc1OC (configuration not stated) | . | . | . | . | . | / | /
COCCCNC(=O)CCc1nnc(Cc2ccc(-c3ccccc3)cc2)o1 | . | . | . | . | . | / | /
COc1ccc(N2C(=O)c3ccccc3NC(=O)C2C(=O)NCCc2ccccc2F)cc1 (configuration not stated) | / | / | / | . | / | / | /
OC(c1ccc(-c2ccccc2)cc1)c1ncc(-c2ccc(F)cc2)[nH]1 (configuration not stated) | . | 10 | / | . | / | . | .
CC(=O)N1N=C(N)SC1(C)C | . | . | . | . | . | / | /
SMILES | MC4R antag cAMP | MC4R ag barr | PfGluPho inh | ABHD5 PLIN5 PPI | B2AR ag | MC4R barr ag | MOR DOR agonist
Cc1nn(-c2nc3ccccc3s2)c(C)c1Oc1ccccc1O | . | 22 | . | . | . | . | .
CCCCCCCCCCOC(=O)Cn1c(COc2ccccc2)[n+](C)c2ccccc21 | . | 18 | . | . | . | 29 | 23
COc1ccc(-c2cc(NC=O)c3ncc(-c4cccc(C(F)(F)F)c4)n3c2)cc1OC | . | 36.5 | / | . | / | 26.6 | .
Cc1ccc(-n2nnnc2SCC(=O)Nc2nc(-c3ccc(F)cc3)cs2)cc1C | . | 24.1 | . | . | . | 13.2 | .
Cc1ccnc(Nc2nc(-c3ccc(O)cc3O)cs2)c1 | . | 18 | . | . | . | 13 | .
COc1cc(CC(=O)N2c3ccccc3N=C(c3ccccc3)C2C(=O)NCc2ccccc2)cc(OC)c1 (configuration not stated) | / | / | / | . | / | / | /
COCCn1c(=NC(=O)c2ccc3c(c2)OCCO3)sc2cc(S(N)(=O)=O)ccc21 | . | . | . | . | . | / | /
COCCCn1c(SCC(=O)NC2CCCCC2)nnc1-c1ccncc1 | . | . | . | . | . | / | /
O=C(Nc1cnn(C23CC4CC(CC(C4)C2)C3)c1)c1cc(-c2ccccc2)on1 | . | 12 | . | . | . | . | .
CN(Cc1ccccc1)C(=O)COC(=O)CN1C(=O)c2ccccc2C1=O | . | . | . | . | . | / | /
Cc1ccc(-c2csc(N3CCN(S(=O)(=O)c4ccc5c(c4)NC(=O)CO5)CC3)n2)cc1 | . | . | . | . | . | / | /
Cc1cc2nc(-c3ccc(SCC(=O)N4CCOCC4)nc3)[nH]c2cc1C | . | . | . | . | . | / | /
O=C(CCN1C(=O)c2ccccc2C1=O)Nc1ccc(-c2cn3ccsc3n2)cc1 | . | 13 | . | . | . | . | .
O=C(Nc1ccncc1)C1c2ccccc2Oc2ccccc21 | . | . | . | . | . | / | /
CCn1c(SCC(=O)Nc2ccc3c(c2)oc2ccccc23)nnc1-c1ccc(N)cc1 | . | 15 | . | . | . | 16 | 19
COC(=O)c1sc(NC(=O)/C=C/c2ccc(C)o2)nc1C | . | 12.3 | . | . | . | . | .
Cc1cc(C(=O)N/N=C/c2c(C)nn(-c3ccccc3)c2Cl)n[nH]1 | . | . | . | . | . | / | /
CN(CC(=O)Nc1ccccc1Cl)C(=O)CSc1nncn1C | . | . | . | . | . | / | /
O=C(C1CC12CCCC2)N1CCC(CO)(Cc2ccccc2Cl)CC1 (configuration not stated) | . | . | . | . | . | / | /
C[C@@H]1CN([C@H](C)CO)C(=O)c2cc(Br)cnc2O[C@@H]1CN(C)C(=O)C1CCOCC1 | . | . | . | . | / | / | /
COc1ccccc1CC(=O)Nc1ccc(-c2noc(COc3ccc(Br)cc3)n2)cc1 | . | 26 | . | . | . | . | 19
CCOC(=O)c1[nH]c(C)c(C(=O)OCCOc2cccc(C)c2)c1C | . | 12 | . | . | . | 8.5 | .
COC(=O)c1sccc1NC(=O)c1c(F)c(F)c(F)c(F)c1F | . | . | . | . | . | / | /
COc1ccc(C=NNC(=O)c2ccccc2OCc2ccc(F)cc2)c(OC)c1 | . | . | . | . | . | / | /
COc1ccc(C(CNC(=O)c2ccc(S(=O)(=O)Nc3ccccc3OC)cc2)N2CCCC2)cc1 (configuration not stated) | . | . | . | . | . | / | /
